Measured values of several laboratories.
Lines come from different studies, so protocols differ.
Organism: Hepatitis C virus
Observed: viral replication
Action: inhibitor
Notes: replicon

Structure (SMILES) | method | cells | strain | time | EC50 [nM]
CN1CCN(C(c2ccccc2)c2ccc(Cl)cc2)CC1 (racemic) |  | Huh-7.5.1 | GETYPE2A | 48 h | 44
C=C1CC[C@H](O)C/C1=C/C=C1\CCC[C@]2(C)[C@@H]([C@H](C)/C=C/[C@H](C)C(C)C)CC[C@@H]12 | luciferase | BM4-5 | GETYPE1B | 5 days | 14200
COc1nc(N)nc2c1ncn2[C@@H]1O[C@H](COP(=O)(N[C@@H](C)C(=O)OCC(C)(C)C)Oc2cccc3ccccc23)[C@@H](O)[C@@]1(C)O (some centres unmarked) |  |  | GETYPE2A | 96 h | 7.3
C=C1/C(=C\C=C2/CCC[C@]3(C)[C@@H]([C@H](C)CCCC(C)(C)O)CC[C@@H]23)C[C@@H](O)C[C@@H]1O | luciferase | BM4-5 | GETYPE1B | 5 days | 1100
COC(=O)N[C@H](C(=O)N1CCC[C@H]1c1ncc(-c2ccc(-c3ccc(-c4cnc([C@@H]5CCCN5C(=O)[C@@H](NC(=O)OC)C(C)C)[nH]4)cc3)cc2)[nH]1)C(C)C |  |  | GETYPE1B |  | 0.009
O=C1OC[C@H]2OC(O)[C@H](O)[C@@H](O)[C@@H]2OC(=O)c2cc(O)c(O)c(O)c2-c2c(O)c(O)c3oc(=O)c4c(c(O)c(O)c5oc(=O)c2c3c54)-c2c1cc(O)c(O)c2O (mixture of isomers) |  | Huh-7 | GETYPE2A | 48 h | > 150000
C=C1CC[C@H](O)C/C1=C/C=C1\CCC[C@]2(C)[C@@H]([C@H](C)CCCC(C)C)CC[C@@H]12 | luciferase | BM4-5 | GETYPE1B | 72 h | 6100
CC(C)(CO)C(=O)SCCOP(=O)(NCc1ccccc1)OC[C@H]1O[C@@H](n2cnc3c(=O)[nH]c(N)nc32)[C@](C)(O)[C@@H]1O (mixture of isomers) |  | Huh-7 | GETYPE1 |  | 300
CCN1CCN(C2c3ccccc3-c3ccc(Br)cc32)CC1 (centres unmarked) |  | Huh-7.5.1 | GETYPE2A | 48 h | > 1000
CC(C)(C)OC(=O)N[C@H]1CCCCC/C=C\[C@@H]2C[C@@]2(C(=O)NS(=O)(=O)C2CC2)NC(=O)[C@@H]2C[C@@H](OC(=O)N3Cc4cccc(F)c4C3)CN2C1=O |  | Huh-7 | GETYPE1A GETYPE1B | 96 h | 0.57
O=C1N[C@H]2[C@H](CS[C@H]2CCCCC(=O)N2CCC[C@@H]2C(=O)Nc2ccc(/C=C/c3ccc(NC(=O)[C@H]4CCCN4C(=O)Cc4ccccc4)cc3)cc2)N1 |  |  | GETYPE1B |  | > 10000
